Assay results as given in ChEMBL document CHEMBL5724801, “EUbOPEN Chemogenomics Library - Multiplex” (2024).
“And” between values parts separate entries of the source, which are not always exact repeats. Equal values may be shown once.

Legend:
Fibroblast = test: Multiplex assay against human fibroblast; type: toxicity, cell-based
Procedure, shortened: (§1)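 Per cents of healthy-nucleus cells form the tubulin, mitochondrial-mass and membrane-permeability phenotype values. Live cells were stained at seeding with Hoechst33342, BioTracker Green Microtubule Cytoskeleton Dye, MitoTracker Red and Annexin V Alexa Fluor 680. After compound addition they were imaged on a CQ1 microscope at 37°C and 5% CO2, and CellPathfinder machine-learning gating split them into Hoechst high-intensity objects or normal cells, normal cells into healthy, pyknosed or fragmented nuclei, and pyknosed cells into mitotic or apoptotic.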

U2OS = test: Multiplex assay against U2OS; type: toxicity, cell-based; conditions: human; procedure, shortened: as §1
[1] = 24 h, 10 µM, compound concentration 10 uM
[2] = 48 h, 1 µM, compound concentration 1 uM
[3] = 48 h, 10 µM, compound concentration 10 uM
[4] = 12 h, 1 µM, compound concentration 1 uM
[5] = 12 h, 10 µM, compound concentration 10 uM
[6] = 24 h, 1 µM, compound concentration 1 uM

Cc1ccc(-c2c(C(=O)CF)n(CCCO)c3ncnc(N)c23)cc1
Population Mitochondria Different-Phenotype (%) (Fibroblast; [1]): 4.55% and 5.81%
Population Mitotic Cells (%) (Fibroblast; [1]): 90.7% and 90%
Population Normal (%) (Fibroblast; [1]): 100%
Population Pyknosed Nuclei (%) (Fibroblast; [1]): 19.91% and 9.9%
Population Tubulin-Different-Phenotype (%) (Fibroblast; [1]): 23.38% and 29.07%
Total Cell Count (Fibroblast; [1]): 216 and 202
Population Apoptotic (%) (Fibroblast; [2]): 26.67% and 20%
Population Healthy Nuclei (%) (Fibroblast; [2]): 73.05% and 89.29%
Population Hoechst High Intensity Objects (%) (Fibroblast; [2]): 0%
Population Membrane Permeable-Phenotype (%) (Fibroblast; [2]): 1.64% and 1.78%
Population Mitotic Cells (%) (Fibroblast; [2]): 73.33% and 80%
Population Normal (%) (Fibroblast; [2]): 100%
Population Pyknosed Nuclei (%) (Fibroblast; [2]): 8.98% and 7.94%
Population Tubulin-Different-Phenotype (%) (Fibroblast; [2]): 7.38% and 16.44%
Total Cell Count (Fibroblast; [2]): 167 and 252
Population Apoptotic (%) (Fibroblast; [3]): 9.09% and 27.27%
Population Fragmented Nuclei (%) (Fibroblast; [3]): 7.76% and 9.13%
Population Healthy Nuclei (%) (Fibroblast; [3]): 87.21% and 80.29%
Population Hoechst High Intensity Objects (%) (Fibroblast; [3]): 0%
Population Membrane Permeable-Phenotype (%) (Fibroblast; [3]): 1.57% and 0.6%
Population Mitochondria Different-Phenotype (%) (Fibroblast; [3]): 8.9% and 2.4%
Population Mitotic Cells (%) (Fibroblast; [3]): 90.91% and 72.73%
Population Normal (%) (Fibroblast; [3]): 100%
Population Pyknosed Nuclei (%) (Fibroblast; [3]): 5.02% and 10.58%
Population Tubulin-Different-Phenotype (%) (Fibroblast; [3]): 9.42% and 27.54%
Total Cell Count (Fibroblast; [3]): 219 and 208
Population Apoptotic (%) (U2OS; [4]): 36.11% and 57.14%
Population Fragmented Nuclei (%) (U2OS; [4]): 2.07% and 1.92%
Population Healthy Nuclei (%) (U2OS; [4]): 88.63% and 84.62%
Population Hoechst High Intensity Objects (%) (U2OS; [4]): 0%
Population Membrane Permeable-Phenotype (%) (U2OS; [4]): 0.29% and 2.27%
Population Mitochondria Different-Phenotype (%) (U2OS; [4]): 0% and 2.27%
Population Mitotic Cells (%) (U2OS; [4]): 63.89% and 42.86%
Population Normal (%) (U2OS; [4]): 100%
Population Pyknosed Nuclei (%) (U2OS; [4]): 9.3% and 13.46%
Population Tubulin-Different-Phenotype (%) (U2OS; [4]): 0.29% and 0%
Population Apoptotic (%) (U2OS; [5]): 50% and 52.94%
Population Fragmented Nuclei (%) (U2OS; [5]): 1.91% and 5.78%
Population Healthy Nuclei (%) (U2OS; [5]): 88.83% and 84.39%
Population Hoechst High Intensity Objects (%) (U2OS; [5]): 0%
Population Membrane Permeable-Phenotype (%) (U2OS; [5]): 0.61% and 4.11%
Population Mitochondria Different-Phenotype (%) (U2OS; [5]): 0% and 3.42%
Population Mitotic Cells (%) (U2OS; [5]): 50% and 47.06%
Population Normal (%) (U2OS; [5]): 100%
Population Pyknosed Nuclei (%) (U2OS; [5]): 9.26% and 9.83%
Population Tubulin-Different-Phenotype (%) (U2OS; [5]): 0.61% and 0%
Total Cell Count (U2OS; [5]): 367 and 173
Population Apoptotic (%) (U2OS; [6]): 47.37% and 40%
Population Fragmented Nuclei (%) (U2OS; [6]): 1.55% and 4.48%
Population Healthy Nuclei (%) (U2OS; [6]): 91.09% and 84.33%
Population Hoechst High Intensity Objects (%) (U2OS; [6]): 0%
Population Membrane Permeable-Phenotype (%) (U2OS; [6]): 0.43% and 3.54%
Population Mitochondria Different-Phenotype (%) (U2OS; [6]): 0% and 2.65%
Population Mitotic Cells (%) (U2OS; [6]): 52.63% and 60%
Population Normal (%) (U2OS; [6]): 100%
Population Pyknosed Nuclei (%) (U2OS; [6]): 7.36% and 11.19%
Population Tubulin-Different-Phenotype (%) (U2OS; [6]): 0.21% and 0.88%
Population Apoptotic (%) (U2OS; [1]): 54.05% and 43.48%
Population Fragmented Nuclei (%) (U2OS; [1]): 2.71% and 3.7%
Population Healthy Nuclei (%) (U2OS; [1]): 89.58% and 86.83%
Population Hoechst High Intensity Objects (%) (U2OS; [1]): 0%
Population Membrane Permeable-Phenotype (%) (U2OS; [1]): 0.93% and 5.21%
Population Mitochondria Different-Phenotype (%) (U2OS; [1]): 0% and 4.27%
Population Mitotic Cells (%) (U2OS; [1]): 45.95% and 56.52%
Population Normal (%) (U2OS; [1]): 100%
Population Pyknosed Nuclei (%) (U2OS; [1]): 7.71% and 9.47%
Population Tubulin-Different-Phenotype (%) (U2OS; [1]): 1.4% and 0.47%
Total Cell Count (U2OS; [1]): 480 and 243
Population Apoptotic (%) (U2OS; [2]): 33.82% and 20%
Population Fragmented Nuclei (%) (U2OS; [2]): 3.18% and 5%
Population Healthy Nuclei (%) (U2OS; [2]): 89.85% and 81.36%
Population Hoechst High Intensity Objects (%) (U2OS; [2]): 0%
Population Membrane Permeable-Phenotype (%) (U2OS; [2]): 1.26% and 1.12%
Population Mitochondria Different-Phenotype (%) (U2OS; [2]): 0% and 2.23%
Population Mitotic Cells (%) (U2OS; [2]): 66.18% and 80%
Population Normal (%) (U2OS; [2]): 100%
Population Pyknosed Nuclei (%) (U2OS; [2]): 6.97% and 13.64%
Population Tubulin-Different-Phenotype (%) (U2OS; [2]): 0.34% and 0.56%
Population Apoptotic (%) (U2OS; [3]): 49.33% and 48.98%
Population Fragmented Nuclei (%) (U2OS; [3]): 2.94% and 2.66%
Population Healthy Nuclei (%) (U2OS; [3]): 89.18% and 85.47%
Population Hoechst High Intensity Objects (%) (U2OS; [3]): 0%
Population Membrane Permeable-Phenotype (%) (U2OS; [3]): 0.94% and 1.13%
Population Mitochondria Different-Phenotype (%) (U2OS; [3]): 0% and 1.42%
Population Mitotic Cells (%) (U2OS; [3]): 50.67% and 51.02%
Population Normal (%) (U2OS; [3]): 100%
Population Pyknosed Nuclei (%) (U2OS; [3]): 7.88% and 11.86%
Population Tubulin-Different-Phenotype (%) (U2OS; [3]): 1.06% and 0.57%
Total Cell Count (U2OS; [3]): 952 and 413
